According to ChEMBL document CHEMBL5653631, “A Potent and Selective ULK1 Inhibitor Suppresses Autophagy and Sensitizes Cancer Cells to Nutrient Stress” (iScience, 2018):
Each block holds one compound with its values, some of them ahead of it.

Legend:
[1] = target: Cyclin-dependent kinase 3 (Homo sapiens) (UniProt Q00526); test: Inhibition of human recombinant CDK3 at 500 nM in presence of ATP by radiometric assay relative to control
[2] = target: MAP kinase-activated protein kinase 3 (Homo sapiens) (UniProt Q16644); test: Inhibition of human recombinant MAPKAPK3 at 500 nM in presence of ATP by radiometric assay relative to control
[3] = target: Mitogen-activated protein kinase 11 (Homo sapiens) (UniProt Q15759); test: Inhibition of human recombinant p38beta at 500 nM in presence of ATP by radiometric assay relative to control
[4] = target: T1, Inhibitor of nuclear factor kappa-B kinase subunit alpha (Homo sapiens) (UniProt O15111); test: Inhibition of human recombinant IKKa at 500 nM related to control ULK1
T1 sequence (whole entry): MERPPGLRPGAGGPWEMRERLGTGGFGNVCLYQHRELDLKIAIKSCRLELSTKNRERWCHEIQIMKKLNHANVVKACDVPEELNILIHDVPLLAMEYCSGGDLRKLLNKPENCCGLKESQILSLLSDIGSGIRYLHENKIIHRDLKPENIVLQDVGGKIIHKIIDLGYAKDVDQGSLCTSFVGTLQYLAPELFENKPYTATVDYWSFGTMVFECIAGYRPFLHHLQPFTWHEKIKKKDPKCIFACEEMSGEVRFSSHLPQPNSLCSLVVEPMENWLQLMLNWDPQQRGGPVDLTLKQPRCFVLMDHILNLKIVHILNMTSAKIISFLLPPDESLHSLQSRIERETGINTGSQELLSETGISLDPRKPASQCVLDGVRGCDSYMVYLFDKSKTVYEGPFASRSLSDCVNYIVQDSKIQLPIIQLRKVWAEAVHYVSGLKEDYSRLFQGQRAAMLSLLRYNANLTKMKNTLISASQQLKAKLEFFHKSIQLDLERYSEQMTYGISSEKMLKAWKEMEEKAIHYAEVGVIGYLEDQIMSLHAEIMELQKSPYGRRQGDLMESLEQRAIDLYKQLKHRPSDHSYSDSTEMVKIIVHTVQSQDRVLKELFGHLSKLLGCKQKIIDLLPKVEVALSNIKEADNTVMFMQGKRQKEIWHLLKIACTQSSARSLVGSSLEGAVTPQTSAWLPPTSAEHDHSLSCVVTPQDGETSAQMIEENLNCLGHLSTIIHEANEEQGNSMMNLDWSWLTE

[5] = target: Serine/threonine-protein kinase MRCK alpha (Homo sapiens) (UniProt Q5VT25); test: Inhibition of human recombinant MRCKa at 500 nM related to control ULK1
[6] = target: Serine/threonine-protein kinase PAK 3 (Homo sapiens) (UniProt O75914); test: Inhibition of human recombinant PAK3 at 500 nM related to control ULK1
[7] = target: STE20-like serine/threonine-protein kinase (Homo sapiens) (UniProt Q9H2G2); test: Inhibition of human recombinant SLK at 500 nM related to control ULK1
[8] = target: 3-phosphoinositide-dependent protein kinase 1 (Homo sapiens) (UniProt O15530); test: Inhibition of human recombinant PDK1 at 500 nM related to control ULK1
[9] = target: T2, Serine/threonine-protein kinase 17B (Homo sapiens) (UniProt O94768); test: Inhibition of human recombinant DRAK2 at 40 nM in presence of ATP by radiometric assay relative to control
T2 sequence (whole entry): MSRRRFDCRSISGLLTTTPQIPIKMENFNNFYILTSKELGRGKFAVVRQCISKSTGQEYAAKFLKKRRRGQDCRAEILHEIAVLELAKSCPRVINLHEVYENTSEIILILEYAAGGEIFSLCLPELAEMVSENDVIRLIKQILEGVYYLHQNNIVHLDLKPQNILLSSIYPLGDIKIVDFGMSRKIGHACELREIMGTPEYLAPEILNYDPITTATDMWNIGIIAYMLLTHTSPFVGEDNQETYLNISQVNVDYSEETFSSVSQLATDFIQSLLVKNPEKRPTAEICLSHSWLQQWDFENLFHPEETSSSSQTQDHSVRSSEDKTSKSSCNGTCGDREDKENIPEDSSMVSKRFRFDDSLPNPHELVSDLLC

[10] = target: Dual specificity mitogen-activated protein kinase kinase 1 (Homo sapiens) (UniProt Q02750); test: Inhibition of human recombinant MAP2K1 at 40 nM in presence of ATP by radiometric assay relative to control
[11] = target: T3, Phosphorylase b kinase gamma catalytic chain, liver/testis isoform (Homo sapiens) (UniProt P15735); test: Inhibition of human recombinant PHKg2 at 40 nM related to control ULK1
T3 sequence (whole entry): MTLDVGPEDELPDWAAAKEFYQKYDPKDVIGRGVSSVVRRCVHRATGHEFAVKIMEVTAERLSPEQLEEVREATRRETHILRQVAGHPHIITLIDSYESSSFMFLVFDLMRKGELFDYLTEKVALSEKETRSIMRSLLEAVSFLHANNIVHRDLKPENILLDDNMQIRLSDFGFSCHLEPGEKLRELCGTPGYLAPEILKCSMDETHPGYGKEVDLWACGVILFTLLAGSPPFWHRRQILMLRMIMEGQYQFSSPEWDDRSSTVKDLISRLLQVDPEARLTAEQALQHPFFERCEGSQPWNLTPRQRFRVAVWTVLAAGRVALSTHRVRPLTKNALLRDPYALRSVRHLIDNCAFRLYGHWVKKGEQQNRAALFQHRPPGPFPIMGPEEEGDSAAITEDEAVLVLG

[12] = target: Serine/threonine-protein kinase PLK1 (Homo sapiens) (UniProt P53350); test: Inhibition of human recombinant PLK1 at 40 nM related to control ULK1
[13] = target: 5'-AMP-activated protein kinase catalytic subunit alpha-1 (Homo sapiens) (UniProt Q13131); test: Inhibition of human recombinant AMPKa1 at 15 nM in presence of ATP by radiometric assay relative to control
In short: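 Panel of 327 recombinant human kinases, each assayed in vitro by radiometric activity assay in duplicate at a single inhibitor concentration per compound, chosen with reference to its ULK1 inhibition. Activity remaining was expressed as percent of vehicle control, and percent inhibition was calculated as 100 minus percent activity remaining.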

[14] = target: Macrophage colony-stimulating factor 1 receptor (Homo sapiens) (UniProt P07333); test: Inhibition of human recombinant FMS at 15 nM in presence of ATP by radiometric assay relative to control
[15] = target: Mitogen-activated protein kinase kinase kinase kinase 1 (Homo sapiens) (UniProt Q92918); test: Inhibition of human recombinant HPK1 at 15 nM in presence of ATP by radiometric assay relative to control
[16] = target: TGF-beta receptor type-2 (Homo sapiens) (UniProt P37173); test: Inhibition of human recombinant TGFbR2 at 15 nM in presence of ATP by radiometric assay relative to control
[17] = target: NT-3 growth factor receptor (Homo sapiens) (UniProt Q16288); test: Inhibition of human recombinant TRKC at 15 nM related to control ULK1
NT-3 growth factor receptor (Homo sapiens), sequence (Q16288 32-839 limits assumed): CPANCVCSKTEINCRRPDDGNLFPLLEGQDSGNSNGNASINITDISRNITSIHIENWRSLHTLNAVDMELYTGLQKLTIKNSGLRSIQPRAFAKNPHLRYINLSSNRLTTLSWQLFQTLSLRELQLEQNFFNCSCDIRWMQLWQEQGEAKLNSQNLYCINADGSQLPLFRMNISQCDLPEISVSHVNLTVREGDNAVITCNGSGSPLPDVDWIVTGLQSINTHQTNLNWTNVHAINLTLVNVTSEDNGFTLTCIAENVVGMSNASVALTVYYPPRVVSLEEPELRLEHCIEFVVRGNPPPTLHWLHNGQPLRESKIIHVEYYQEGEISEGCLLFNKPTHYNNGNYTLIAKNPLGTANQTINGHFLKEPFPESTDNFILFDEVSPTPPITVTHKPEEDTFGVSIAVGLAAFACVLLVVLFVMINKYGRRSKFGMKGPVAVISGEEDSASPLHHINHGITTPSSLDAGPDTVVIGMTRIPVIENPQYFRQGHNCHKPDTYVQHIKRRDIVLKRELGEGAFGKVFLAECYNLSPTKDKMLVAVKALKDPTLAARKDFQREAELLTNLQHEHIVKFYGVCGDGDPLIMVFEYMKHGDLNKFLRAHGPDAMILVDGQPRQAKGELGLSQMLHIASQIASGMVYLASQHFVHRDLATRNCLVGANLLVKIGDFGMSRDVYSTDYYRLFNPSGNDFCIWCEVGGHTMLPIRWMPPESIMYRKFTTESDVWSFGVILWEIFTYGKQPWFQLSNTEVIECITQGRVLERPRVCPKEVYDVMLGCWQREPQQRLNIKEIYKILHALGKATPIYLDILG

Serine/threonine-protein kinase PLK1 (Homo sapiens), sequence (P53350 whole entry): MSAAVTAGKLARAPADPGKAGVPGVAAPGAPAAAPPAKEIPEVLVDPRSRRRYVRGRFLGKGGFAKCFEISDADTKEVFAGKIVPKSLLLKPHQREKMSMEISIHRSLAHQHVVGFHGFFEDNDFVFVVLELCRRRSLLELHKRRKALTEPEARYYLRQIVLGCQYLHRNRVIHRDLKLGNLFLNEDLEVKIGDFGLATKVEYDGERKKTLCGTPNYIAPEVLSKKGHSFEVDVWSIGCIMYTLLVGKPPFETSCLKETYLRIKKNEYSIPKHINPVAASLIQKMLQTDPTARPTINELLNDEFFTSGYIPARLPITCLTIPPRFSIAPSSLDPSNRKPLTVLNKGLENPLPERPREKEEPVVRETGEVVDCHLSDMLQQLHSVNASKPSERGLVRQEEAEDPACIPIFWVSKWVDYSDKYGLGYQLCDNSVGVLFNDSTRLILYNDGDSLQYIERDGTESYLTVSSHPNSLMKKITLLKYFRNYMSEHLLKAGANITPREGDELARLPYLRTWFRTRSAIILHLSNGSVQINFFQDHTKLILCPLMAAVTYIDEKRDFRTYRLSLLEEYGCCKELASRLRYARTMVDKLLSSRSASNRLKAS
Mitogen-activated protein kinase kinase kinase kinase 1 (Homo sapiens), sequence (Q92918 whole entry, looked up): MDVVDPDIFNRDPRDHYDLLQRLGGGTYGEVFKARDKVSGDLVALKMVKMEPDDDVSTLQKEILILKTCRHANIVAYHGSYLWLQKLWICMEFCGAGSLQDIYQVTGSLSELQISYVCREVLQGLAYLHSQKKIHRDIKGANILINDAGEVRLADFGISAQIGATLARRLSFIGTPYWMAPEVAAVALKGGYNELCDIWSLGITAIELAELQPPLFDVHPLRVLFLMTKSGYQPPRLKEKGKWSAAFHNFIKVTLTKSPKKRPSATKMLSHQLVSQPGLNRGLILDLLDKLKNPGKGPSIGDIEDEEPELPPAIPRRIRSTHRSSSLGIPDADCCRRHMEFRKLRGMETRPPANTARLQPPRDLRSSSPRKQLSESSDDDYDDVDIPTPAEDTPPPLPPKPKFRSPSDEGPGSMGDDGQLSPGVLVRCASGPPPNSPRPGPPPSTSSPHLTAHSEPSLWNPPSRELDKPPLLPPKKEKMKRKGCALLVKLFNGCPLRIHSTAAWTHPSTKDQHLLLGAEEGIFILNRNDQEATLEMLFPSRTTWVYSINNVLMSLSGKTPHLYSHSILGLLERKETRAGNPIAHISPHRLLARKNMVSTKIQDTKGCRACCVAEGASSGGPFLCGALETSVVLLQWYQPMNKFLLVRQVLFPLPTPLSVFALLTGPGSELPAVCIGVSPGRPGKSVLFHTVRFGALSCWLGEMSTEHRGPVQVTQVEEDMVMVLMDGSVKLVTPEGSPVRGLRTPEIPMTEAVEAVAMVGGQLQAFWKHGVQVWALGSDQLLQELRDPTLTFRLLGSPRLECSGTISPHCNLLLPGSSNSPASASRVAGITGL
Dual specificity mitogen-activated protein kinase kinase 1 (Homo sapiens), sequence (Q02750 whole entry, canonical isoform): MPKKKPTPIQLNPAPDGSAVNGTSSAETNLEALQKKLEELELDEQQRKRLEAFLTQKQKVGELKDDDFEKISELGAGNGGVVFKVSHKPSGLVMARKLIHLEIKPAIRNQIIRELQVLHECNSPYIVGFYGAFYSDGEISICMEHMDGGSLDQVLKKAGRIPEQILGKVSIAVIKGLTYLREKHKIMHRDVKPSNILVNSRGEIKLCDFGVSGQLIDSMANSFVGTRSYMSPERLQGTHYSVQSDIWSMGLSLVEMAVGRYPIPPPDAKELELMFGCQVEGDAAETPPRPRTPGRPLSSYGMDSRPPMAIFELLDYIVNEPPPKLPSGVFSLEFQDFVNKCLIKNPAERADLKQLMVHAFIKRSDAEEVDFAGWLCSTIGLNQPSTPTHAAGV
MAP kinase-activated protein kinase 3 (Homo sapiens), sequence (Q16644 whole entry, looked up): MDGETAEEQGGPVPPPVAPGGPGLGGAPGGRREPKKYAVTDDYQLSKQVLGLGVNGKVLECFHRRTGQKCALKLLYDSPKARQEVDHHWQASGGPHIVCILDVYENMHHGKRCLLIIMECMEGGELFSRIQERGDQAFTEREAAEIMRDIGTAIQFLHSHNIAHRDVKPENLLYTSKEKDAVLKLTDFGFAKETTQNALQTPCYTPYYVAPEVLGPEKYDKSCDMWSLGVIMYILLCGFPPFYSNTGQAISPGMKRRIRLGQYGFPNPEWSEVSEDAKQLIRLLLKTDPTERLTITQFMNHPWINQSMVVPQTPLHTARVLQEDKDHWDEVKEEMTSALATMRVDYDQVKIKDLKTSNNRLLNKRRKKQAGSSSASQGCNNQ
STE20-like serine/threonine-protein kinase (Homo sapiens), sequence (Q9H2G2 whole entry, looked up): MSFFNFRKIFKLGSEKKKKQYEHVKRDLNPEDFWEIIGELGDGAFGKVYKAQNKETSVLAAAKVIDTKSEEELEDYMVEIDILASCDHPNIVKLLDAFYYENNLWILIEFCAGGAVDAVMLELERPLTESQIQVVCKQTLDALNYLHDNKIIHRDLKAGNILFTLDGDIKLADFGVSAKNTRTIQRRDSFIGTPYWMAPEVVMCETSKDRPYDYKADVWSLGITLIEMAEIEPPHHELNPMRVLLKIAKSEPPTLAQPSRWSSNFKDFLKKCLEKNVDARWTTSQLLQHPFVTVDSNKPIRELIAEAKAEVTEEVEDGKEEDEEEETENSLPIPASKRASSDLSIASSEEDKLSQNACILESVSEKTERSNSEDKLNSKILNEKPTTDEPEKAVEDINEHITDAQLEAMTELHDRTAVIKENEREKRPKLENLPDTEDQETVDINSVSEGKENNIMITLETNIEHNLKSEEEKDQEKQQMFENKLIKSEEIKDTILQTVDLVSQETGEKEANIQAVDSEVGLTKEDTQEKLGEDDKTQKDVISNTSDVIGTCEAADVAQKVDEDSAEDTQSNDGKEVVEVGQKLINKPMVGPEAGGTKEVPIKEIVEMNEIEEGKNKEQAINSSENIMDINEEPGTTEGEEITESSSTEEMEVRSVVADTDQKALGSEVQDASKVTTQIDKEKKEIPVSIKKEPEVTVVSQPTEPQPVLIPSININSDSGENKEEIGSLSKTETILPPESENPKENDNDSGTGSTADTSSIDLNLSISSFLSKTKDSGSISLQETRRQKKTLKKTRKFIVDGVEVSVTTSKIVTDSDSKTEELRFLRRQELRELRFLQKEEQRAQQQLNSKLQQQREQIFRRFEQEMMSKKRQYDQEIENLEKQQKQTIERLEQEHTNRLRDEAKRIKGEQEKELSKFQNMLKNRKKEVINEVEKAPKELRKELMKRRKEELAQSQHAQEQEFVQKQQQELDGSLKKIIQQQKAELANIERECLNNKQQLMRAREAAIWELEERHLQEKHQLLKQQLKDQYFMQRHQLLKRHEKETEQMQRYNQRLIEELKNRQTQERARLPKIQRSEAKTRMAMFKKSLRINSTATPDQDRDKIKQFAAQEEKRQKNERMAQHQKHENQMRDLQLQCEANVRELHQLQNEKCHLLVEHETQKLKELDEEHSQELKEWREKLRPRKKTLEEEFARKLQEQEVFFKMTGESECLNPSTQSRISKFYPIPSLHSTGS
3-phosphoinositide-dependent protein kinase 1 (Homo sapiens), sequence (O15530 whole entry, looked up): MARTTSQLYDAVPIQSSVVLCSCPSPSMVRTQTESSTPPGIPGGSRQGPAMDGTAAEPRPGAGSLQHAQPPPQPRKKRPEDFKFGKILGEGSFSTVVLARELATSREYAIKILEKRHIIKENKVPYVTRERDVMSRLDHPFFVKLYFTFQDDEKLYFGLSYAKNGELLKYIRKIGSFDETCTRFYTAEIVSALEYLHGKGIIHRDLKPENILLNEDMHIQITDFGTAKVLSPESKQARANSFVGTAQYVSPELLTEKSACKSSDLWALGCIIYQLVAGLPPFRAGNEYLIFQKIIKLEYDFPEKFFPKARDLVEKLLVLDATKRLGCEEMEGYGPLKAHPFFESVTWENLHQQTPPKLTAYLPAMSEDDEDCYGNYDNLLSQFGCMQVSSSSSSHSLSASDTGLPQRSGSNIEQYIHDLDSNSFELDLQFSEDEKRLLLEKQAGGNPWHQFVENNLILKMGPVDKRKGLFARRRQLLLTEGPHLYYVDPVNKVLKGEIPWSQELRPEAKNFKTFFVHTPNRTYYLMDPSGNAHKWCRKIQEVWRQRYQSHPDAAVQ

inhibition [1]: 1%
inhibition [2]: 0%
inhibition [3]: 2%
fold change (FC) [4]: 0.03
fold change (FC) [5]: 0.09
fold change (FC) [6]: 0.12
fold change (FC) [7]: 0.2
fold change (FC) [8]: 0.05
SMILES: CNC(=O)c1ccccc1Oc1nc(Nc2cc(OC)c(OC)c(OC)c2)ncc1Br

inhibition [9]: 39%
inhibition [10]: 0%
fold change (FC) [11]: 0
fold change (FC) [12]: 0
SMILES: O=C(N[C@@H](C1CC1)C(F)(F)F)c1cc(-c2cnn3cc(-c4ccc(F)cc4)cnc23)cs1

inhibition [13]: 58%
inhibition [14]: 17%
inhibition [15]: 0%
inhibition [16]: 42%
fold change (FC) [17]: 0
SMILES: CC(C)[C@H](NC(=O)c1cc(-c2cnn3cc(-c4ccc(OCCN5CCCCC5)cc4)cnc23)cs1)C(F)(F)F
